Experiments:
[1] = Volume of distribution at steady state in rat at 1 mg/kg, iv; type: ADME, organism-based; set-up: dose 1 mg/kg, route intravenous; conditions: in vivo, read-out: Vdss
In short: (§1)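 Fasted male rats (n = 3) received 1 mg/kg iv or 10 mg/kg po. Jugular vein blood was drawn with a heparinized syringe at pre-dose and 2 (iv only), 5, 15 and 30 min, and 1, 2, 4, 6 and 8 h. Plasma was obtained by centrifugation at 4 °C and stored at −80 °C. AUC, Cmax, T1/2, Vss and CL came from the plasma concentration–time course. BA was derived from dose-normalized AUCpo/AUCiv.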

[2] = target: Prostaglandin E2 receptor EP4 subtype (Mus musculus, UniProt P32240); assay: Displacement of [3H]PGE2 from mouse prostaglandin EP4 receptor expressed in CHO cells after 60 mins by liquid scintillation counting; type: cell-based
Chain of Prostaglandin E2 receptor EP4 subtype (P32240 whole entry): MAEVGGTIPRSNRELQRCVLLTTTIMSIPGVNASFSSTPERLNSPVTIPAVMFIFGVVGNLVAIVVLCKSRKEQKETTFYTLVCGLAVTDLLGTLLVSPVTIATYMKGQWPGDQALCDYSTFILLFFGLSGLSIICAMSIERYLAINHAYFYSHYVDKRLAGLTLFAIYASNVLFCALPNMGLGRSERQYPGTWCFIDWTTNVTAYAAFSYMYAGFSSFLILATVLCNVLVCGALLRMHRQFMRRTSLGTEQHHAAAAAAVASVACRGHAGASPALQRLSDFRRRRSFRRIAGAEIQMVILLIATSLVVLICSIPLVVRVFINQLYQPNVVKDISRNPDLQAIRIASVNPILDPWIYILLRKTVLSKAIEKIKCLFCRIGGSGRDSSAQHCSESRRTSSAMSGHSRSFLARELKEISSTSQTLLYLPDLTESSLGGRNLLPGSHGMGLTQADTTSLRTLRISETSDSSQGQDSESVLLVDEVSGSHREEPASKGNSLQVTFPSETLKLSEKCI
In short: (§2)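 Membranes came from CHO cells stably expressing mEP1, EP2, EP3 or EP4. They were incubated with 2.5 nM [3H]PGE2 and graded test concentrations in 10 mM KH2PO4–KOH (1 mM EDTA, 10 mM MgCl2, 100 mM NaCl, pH 6.0) at room temperature, 20 min for EP1 and 60 min for EP2–4. Reactions were filtered on GF/B, washed with ice-cold buffer, and counted by scintillation. IC50 came by regression, with Ki via Cheng–Prusoff.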

[3] = AUClast in rat at 1 mg/kg, iv; type: ADME, organism-based; set-up: time 0 - last, dose 1 mg/kg, route intravenous; conditions: plasma; in short: as §1
Thromboxane A2 receptor = target: T1, Thromboxane A2 receptor (Homo sapiens, UniProt P21731); assay: Displacement of [3H]-SQ29548 from human prostanoid TP receptor expressed in CHO cells after 30 mins by liquid scintillation counting
T1 sequence (P21731 whole entry): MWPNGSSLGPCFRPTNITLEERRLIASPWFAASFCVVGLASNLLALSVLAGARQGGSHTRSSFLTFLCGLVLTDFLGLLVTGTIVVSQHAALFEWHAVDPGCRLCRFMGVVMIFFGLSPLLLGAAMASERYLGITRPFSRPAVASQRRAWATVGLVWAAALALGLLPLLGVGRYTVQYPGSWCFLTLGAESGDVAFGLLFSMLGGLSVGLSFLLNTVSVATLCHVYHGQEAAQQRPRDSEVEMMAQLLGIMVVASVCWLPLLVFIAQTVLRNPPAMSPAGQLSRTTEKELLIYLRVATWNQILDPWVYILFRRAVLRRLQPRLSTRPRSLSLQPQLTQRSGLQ

[4] = target: T2, Prostaglandin D2 receptor (Mus musculus, UniProt P70263); assay: Displacement of [3H]PGD2 from mouse prostanoid DP receptor expressed in CHO cells after 20 mins by liquid scintillation counting
T2 sequence (P70263 whole entry): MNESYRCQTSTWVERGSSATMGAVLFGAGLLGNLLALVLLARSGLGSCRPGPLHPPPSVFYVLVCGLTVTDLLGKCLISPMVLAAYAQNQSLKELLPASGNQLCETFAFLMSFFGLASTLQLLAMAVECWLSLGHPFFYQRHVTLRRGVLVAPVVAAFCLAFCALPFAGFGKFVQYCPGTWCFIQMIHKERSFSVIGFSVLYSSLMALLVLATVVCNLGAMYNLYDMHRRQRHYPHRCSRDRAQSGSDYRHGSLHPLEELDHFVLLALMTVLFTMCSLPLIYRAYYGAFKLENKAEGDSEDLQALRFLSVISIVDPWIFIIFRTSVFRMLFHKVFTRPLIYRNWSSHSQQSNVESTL

[5] = Cmax in rat at 10 mg/kg, po; type: ADME, organism-based; set-up: dose 10 mg/kg, route oral; conditions: in vivo; in short: as §1
[6] = Total clearance in rat at 1 mg/kg, iv; type: ADME, organism-based; set-up: dose 1 mg/kg, route intravenous; conditions: in vivo; in short: as §1
[7] = Oral bioavailability in rat at 10 mg/kg; type: ADME, organism-based; conditions: in vivo; in short: as §1
[8] = target: T2, Prostaglandin D2 receptor; assay: Antagonist activity at mouse prostanoid DP receptor expressed in CHO cells assessed as inhibition of PGD2-induced intracellular cAMP production; type: functional, cell-based
In short: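 CHO-mDP cells were seeded at 1×10^5 cells/well and grown 2 days. They were preincubated about 10 min at 37 °C in MEM with 2 µM diclofenac, then about 10 min in MEM with 0.1% BSA, 1 mM IBMX and 2 µM diclofenac. Test compounds at various concentrations plus 10 nM PGD2 were then added for 10 min at 37 °C. Reactions were stopped with 10% TCA, extracted with tri-n-octylamine/chloroform, and cAMP was measured by EIA.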

[9] = target: Prostaglandin E2 receptor EP2 subtype (Mus musculus, UniProt Q62053); assay: Displacement of [3H]PGE2 from mouse prostaglandin EP2 receptor expressed in CHO cells after 60 mins by liquid scintillation counting; type: cell-based; in short: as §2
Chain of Prostaglandin E2 receptor EP2 subtype (Q62053 whole entry): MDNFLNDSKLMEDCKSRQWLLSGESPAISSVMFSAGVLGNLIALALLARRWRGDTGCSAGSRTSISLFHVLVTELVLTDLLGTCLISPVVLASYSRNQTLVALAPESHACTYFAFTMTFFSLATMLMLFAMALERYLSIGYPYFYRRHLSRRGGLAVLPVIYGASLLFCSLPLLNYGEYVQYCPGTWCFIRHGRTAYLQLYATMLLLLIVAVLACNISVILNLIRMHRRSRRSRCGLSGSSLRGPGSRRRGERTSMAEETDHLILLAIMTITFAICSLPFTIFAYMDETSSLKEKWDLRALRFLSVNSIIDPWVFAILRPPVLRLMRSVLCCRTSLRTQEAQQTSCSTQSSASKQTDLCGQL

[10] = Half life in rat at 1 mg/kg, iv; type: ADME, organism-based; set-up: dose 1 mg/kg, route intravenous; conditions: in vivo; in short: as §1
[11] = target: T3, Prostaglandin E2 receptor EP3 subtype (Mus musculus, UniProt P30557); assay: Displacement of [3H]PGE2 from mouse prostaglandin EP3alpha receptor expressed in CHO cells after 60 mins by liquid scintillation counting; type: cell-based; in short: as §2
T3 sequence (P30557 whole entry): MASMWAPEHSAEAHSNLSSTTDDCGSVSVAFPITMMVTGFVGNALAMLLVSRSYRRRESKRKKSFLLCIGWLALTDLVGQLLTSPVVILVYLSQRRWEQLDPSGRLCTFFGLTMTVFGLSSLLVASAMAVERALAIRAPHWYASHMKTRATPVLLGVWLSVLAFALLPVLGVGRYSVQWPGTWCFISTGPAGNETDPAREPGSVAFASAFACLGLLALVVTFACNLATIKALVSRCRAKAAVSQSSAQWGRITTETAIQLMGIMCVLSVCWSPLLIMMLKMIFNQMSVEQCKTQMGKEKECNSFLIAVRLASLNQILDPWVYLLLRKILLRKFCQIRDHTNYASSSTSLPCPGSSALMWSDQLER

[12] = Half life in rat at 10 mg/kg, po; type: ADME, organism-based; set-up: dose 10 mg/kg, route oral; conditions: in vivo; in short: as §1
[13] = target: Prostaglandin F2-alpha receptor (Mus musculus, UniProt P43117); assay: Displacement of [3H]PGF2alpha from mouse prostanoid FP receptor expressed in CHO cells after 60 mins by liquid scintillation counting; type: cell-based
Chain of Prostaglandin F2-alpha receptor (P43117 whole entry): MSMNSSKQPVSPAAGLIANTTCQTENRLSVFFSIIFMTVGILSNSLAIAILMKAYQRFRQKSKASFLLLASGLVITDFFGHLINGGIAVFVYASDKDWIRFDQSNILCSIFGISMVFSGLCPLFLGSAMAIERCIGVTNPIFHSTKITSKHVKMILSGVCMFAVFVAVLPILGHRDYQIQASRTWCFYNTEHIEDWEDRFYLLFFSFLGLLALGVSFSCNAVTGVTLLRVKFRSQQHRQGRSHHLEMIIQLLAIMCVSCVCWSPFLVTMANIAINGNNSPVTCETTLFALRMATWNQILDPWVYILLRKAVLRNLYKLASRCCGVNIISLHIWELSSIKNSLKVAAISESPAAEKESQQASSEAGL
In short: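 CHO-mFP membranes were incubated with 2.5 nM [3H]PGF2α and varied test concentrations in 10 mM KH2PO4–KOH, 1 mM EDTA, 10 mM MgCl2, 100 mM NaCl, pH 6.0, for 60 min at room temperature. Samples were then filtered on GF/B, washed with ice-cold phosphate/NaCl buffer, and counted by scintillation. IC50 came from the regression curve, and Ki = IC50/(1+[L]/Kd).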

[14] = AUClast in rat at 10 mg/kg, po; type: ADME, organism-based; set-up: dose 10 mg/kg, route oral, time 0 - last; conditions: plasma; in short: as §1
Prostacyclin receptor = Prostacyclin receptor (Homo sapiens, UniProt P43119); assay: Displacement of [3H]Iloprost from human prostanoid IP receptor expressed in CHO cells after 30 mins by liquid scintillation counting
Chain of Prostacyclin receptor (P43119 whole entry): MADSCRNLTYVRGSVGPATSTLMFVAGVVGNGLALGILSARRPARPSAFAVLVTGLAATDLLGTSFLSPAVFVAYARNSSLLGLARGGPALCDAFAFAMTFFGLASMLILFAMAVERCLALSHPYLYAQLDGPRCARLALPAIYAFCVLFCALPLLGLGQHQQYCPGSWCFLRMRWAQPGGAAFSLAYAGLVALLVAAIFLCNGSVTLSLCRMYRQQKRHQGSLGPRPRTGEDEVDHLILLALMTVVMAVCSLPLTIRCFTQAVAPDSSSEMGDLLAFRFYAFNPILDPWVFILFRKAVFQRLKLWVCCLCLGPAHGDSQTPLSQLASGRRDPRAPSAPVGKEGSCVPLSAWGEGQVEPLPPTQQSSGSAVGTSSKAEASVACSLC

[15] = target: T4, Prostaglandin E2 receptor EP1 subtype (Mus musculus, UniProt P35375); assay: Displacement of [3H]PGE2 from mouse prostaglandin EP1 receptor expressed in CHO cells after 20 mins by liquid scintillation counting
T4 sequence (P35375 whole entry): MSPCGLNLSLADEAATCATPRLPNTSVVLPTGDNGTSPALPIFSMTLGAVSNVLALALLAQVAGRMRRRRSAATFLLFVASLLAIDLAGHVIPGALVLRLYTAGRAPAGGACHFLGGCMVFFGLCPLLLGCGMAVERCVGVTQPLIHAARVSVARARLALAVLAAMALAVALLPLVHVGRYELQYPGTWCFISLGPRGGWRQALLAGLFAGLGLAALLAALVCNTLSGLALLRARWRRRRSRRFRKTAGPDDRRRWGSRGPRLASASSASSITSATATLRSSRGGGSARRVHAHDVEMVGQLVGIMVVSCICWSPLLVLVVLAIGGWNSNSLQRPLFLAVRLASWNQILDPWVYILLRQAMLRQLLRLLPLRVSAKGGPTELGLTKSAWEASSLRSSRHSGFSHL

- Vd [1]: 0.61 L/kg
- Ki [2]: > 10000 nM
- AUC(0-t) [3]: 4600 ng·h/mL
- Ki (Thromboxane A2 receptor): > 10000 nM
- Ki [4]: 31 nM
- Cmax [5]: 8700 ng/mL
- clearance [6]: 3.3 mL/min/kg
- bioavailability [7]: 62%
- IC50 [8]: 4.6 nM
- Ki [9]: 170 nM
- half-life [10]: 3.1 h
- Ki [11]: > 10000 nM
- half-life [12]: 5.2 h
- Ki [13]: > 10000 nM
- AUC(0-t) [14]: 28800 ng·h/mL
- Ki (Prostacyclin receptor): 2600 nM
- Ki [15]: > 10000 nM
Structure (SMILES): Cc1ccc(CC(=O)O)cc1NC(=O)c1ccc(OC[C@@H]2CN(C)c3ccccc3O2)cc1C
